Like-named read-outs stand apart in the source and are kept apart here.
How the values were obtained:
SphK2 [1] = molecular target: T1, SphK2 (Homo sapiens, UniProt Q9NRA0); assay: SphK2 inhibition, fluorometric assay with NBD-sphingosine as substrate; type: biochemical; details: read-out: IC50 for SphK2; 100 nM recombinant SphK2, NBD-sphingosine, 37 °C
T1 sequence (Q9NRA0 1-654): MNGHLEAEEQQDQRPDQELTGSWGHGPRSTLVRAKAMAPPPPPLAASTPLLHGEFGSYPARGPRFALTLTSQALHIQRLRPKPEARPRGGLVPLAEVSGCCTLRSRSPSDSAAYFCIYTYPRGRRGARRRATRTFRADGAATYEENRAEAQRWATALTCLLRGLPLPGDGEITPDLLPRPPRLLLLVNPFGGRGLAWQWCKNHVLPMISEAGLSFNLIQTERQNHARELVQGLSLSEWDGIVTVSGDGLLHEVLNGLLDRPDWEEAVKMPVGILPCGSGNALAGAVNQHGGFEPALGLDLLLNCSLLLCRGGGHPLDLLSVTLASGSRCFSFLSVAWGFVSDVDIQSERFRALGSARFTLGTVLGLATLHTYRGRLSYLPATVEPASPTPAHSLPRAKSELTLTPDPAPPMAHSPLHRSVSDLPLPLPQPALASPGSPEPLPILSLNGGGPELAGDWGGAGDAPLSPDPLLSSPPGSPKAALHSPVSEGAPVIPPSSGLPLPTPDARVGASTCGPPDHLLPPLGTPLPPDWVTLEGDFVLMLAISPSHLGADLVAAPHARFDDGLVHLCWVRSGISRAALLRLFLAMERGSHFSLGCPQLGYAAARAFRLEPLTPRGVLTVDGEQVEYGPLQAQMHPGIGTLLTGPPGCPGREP
Method in brief: (§1)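 Recombinant SphK1 or SphK2 at 100 nM in 30 mM Tris-HCl pH 7.4 with 150 mM NaCl, 10% glycerol, 0.05% Triton X-100 and 1% DMSO. Test compounds were dissolved in DMSO and screened at 650 μM; actives were then tested at several concentrations to derive IC50. NBD-sphingosine-1-phosphate formation was read by fluorescence (ex 550 nm, em 584 nm) at 37 °C.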

SphK1 = SphK1 (Homo sapiens, UniProt Q9NYA1); assay: SphK1 inhibition, fluorometric assay with NBD-sphingosine as substrate; type: biochemical
Sequence of SphK1 (Q9NYA1 whole entry): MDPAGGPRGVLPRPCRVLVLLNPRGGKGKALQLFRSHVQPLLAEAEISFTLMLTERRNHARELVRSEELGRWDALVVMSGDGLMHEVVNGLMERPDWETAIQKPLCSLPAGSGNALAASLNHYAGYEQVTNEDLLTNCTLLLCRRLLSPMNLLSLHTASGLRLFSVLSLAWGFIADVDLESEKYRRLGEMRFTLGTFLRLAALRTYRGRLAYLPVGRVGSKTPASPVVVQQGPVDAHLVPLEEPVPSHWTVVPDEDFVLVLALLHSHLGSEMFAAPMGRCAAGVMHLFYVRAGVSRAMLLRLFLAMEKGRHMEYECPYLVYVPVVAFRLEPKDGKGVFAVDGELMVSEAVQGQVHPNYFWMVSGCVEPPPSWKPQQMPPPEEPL
Method in brief: as §1

SphK2 [2] = molecular target: T1, SphK2; details: read-out: inhibitory effect reported for K145 on SphK2; cited from earlier work

Compound	IC50 (SphK1)	other results
3-((4-(4-chlorophenyl)pyrimidin-2-yl)-1-yl)oxymethyl) quinolin-2(1H)-ones [compound 9]		IC50 (SphK2 [1]): 18.2 µM
COc1ccc2[nH]c(=O)c(/C=C/C(=O)c3ccc(Nc4nccc(-c5ccc6ccccc6c5)n4)cc3)cc2c1 [11b, (E)-6-methoxy-3-(3-(4-((4-(naphthalen-2-yl)pyrimidin-2-yl)amino)phenyl)-3-oxoprop-1-en-1-yl)quinolin-2(1H)-one]		selectivity SphK1 versus SphK2 (SphK1; in words): selective inhibitory effect on SphK1
COc1cc2cc(CNc3ccc(Nc4nccc(-c5ccc6ccccc6c5)n4)cc3)c(=O)[nH]c2cc1OC [16b, 6,7-dimethoxy-3-(((4-((4-(naphthalen-2-yl)pyrimidin-2-yl)amino)phenyl)amino)methyl)quinolin −2(1H)-one]	18.7 µM	
O=c1[nH]c2cc(O)c(O)cc2cc1CNc1ccc(Nc2nccc(-c3ccc4ccccc4c3)n2)cc1 [19b, 6,7-dihydroxy-3-(((4-((4-(naphthalene-2-yl)pyrimidin-2-yl)amino)phenyl)amino)methyl)quinolin-2(1H)-one]	15.7 µM	
CCCCOc1ccc(CCC=C2SC(=O)N(CCN)C2=O)cc1 [K145, 3-(2-amino-ethyl)-5-[3-(4-butoxyl-phenyl)-propylidene]-thiazolidine-2,4-dione]		IC50 (SphK2 [2]): 4.3 µM

More lines, main results first:

IC50 (SphK1)	Compound	other results
43.9 µM	Oc1ccc(Nc2nccc(-c3ccc(Cl)cc3)n2)cc1 [4a, 4-((4-(4-chlorophenyl)pyrimidin-2-yl)amino)phenol]	
28.2 µM	COc1ccc2[nH]c(=O)c(/C=C/C(=O)c3ccc(Nc4nccc(-c5ccc(Cl)cc5)n4)cc3)cc2c1 [11a, (E)-3-(3-(4-((4-(4-chlorophenyl)pyrimidin-2-yl)amino)phenyl)-3-oxoprop-1-en-1-yl)-6-methoxyquinolin-2(1H)-one]	
59.1 µM	COc1cc2cc(CNc3ccc(Nc4nccc(-c5ccc(Cl)cc5)n4)cc3)c(=O)[nH]c2cc1OC [16a, 3-(((4-((4-(4-chlorophenyl)pyrimidin-2-yl)amino)phenyl)amino)methyl)-6,7-dimethoxyquinolin-2(1H)-one]	

From article PMC6954317 (Bioorganic chemistry, 2019)
